The results in this text go back to ChEMBL document CHEMBL4184298, “Development of Potent Inhibitors of Receptor Tyrosine Kinases by Ligand-Based Drug Design and Target-Biased Phenotypic Screening” (J Med Chem, 2018).

For test [1], the target named is Epithelial discoidin domain-containing receptor 1 (Homo sapiens, UniProt Q08345). The test can be described thus: Inhibition of wild-type human partial length DDR1 (R565 to V876 residues) expressed in bacterial expression system using poly [Glu, Try] 4:1 as substrate in presence of [gamma-33P]ATP. An outline of the steps: (§1)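 Radiometric assay on recombinant kinase: ³³P incorporation into the kinase substrate was measured and activity was expressed relative to a DMSO control.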

Test [2] deals with ALK tyrosine kinase receptor (Homo sapiens, UniProt Q9UM73). The test can be described thus: Inhibition of wild-type human partial length ALK (I1088 to E1409 residues) expressed in mammalian expression system using poly [Glu, Try] 4:1 as substrate in presence of [gamma-33P]ATP. An outline of the steps:
as §1

In the next test the test system is MOLM-13. The test can be described thus: Antiproliferative activity against human MOLM13 cells after 5 days by PrestoBlue assay. It is filed as functional, cell-based.
In a further test the target is Aurora kinase B (Homo sapiens, UniProt Q96GD4). Description: Inhibition of wild-type human partial length AURKB (D25 to A303 residues) expressed in mammalian expression system using poly [Glu, Try] 4:1 as substrate in presence of [gamma-33P]ATP. An outline of the steps:
as §1

The target in test [3] is Receptor-type tyrosine-protein kinase FLT3 (Homo sapiens, UniProt P36888, ITD). The test can be described thus: Inhibition of human partial length FLT3 ITD mutant expressed in bacterial expression system using poly [Glu, Try] 4:1 as substrate in presence of [gamma-33P]ATP. Summed up: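 Recombinant kinase assays were run radiometrically by an outside contract service. Activity was read as 33P incorporation into each kinase's substrate and expressed relative to a DMSO control.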

Test [4] in a line: Selectivity ratio of EC50 for human AXL-negative BT474 cells to EC50 for mouse AXL-positive breast cancer cells. The class given is functional. An outline of the steps: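 AXL− BT474 and AXL+ cells were each dosed with 8-point half-log series (0.03–100 μM) and read by PrestoBlue at day 5 (n = 2). EC50s were fitted for each line, and the ratio is EC50(AXL−)/EC50(AXL+).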
The next test relates to BT-474. The test can be described thus: Antiproliferative activity against human AXL-negative BT474 cells after 5 days by PrestoBlue assay. It is filed as functional, cell-based. The settings on record: BT-474, 120 h. An outline of the steps:
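8-point half-log dose–response, 0.03–100 μM. Cell viability read with PrestoBlue reagent at day 5. EC50 calculated from the curves. SD from n = 2. Screened alongside an AXL+ line, with foretinib as the positive control.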

Activity calls are given as the source filed them. The calls are words filed in the database; no cut-off is given here.

Sequence of ALK tyrosine kinase receptor (Q9UM73 whole entry, the tested form may be a part): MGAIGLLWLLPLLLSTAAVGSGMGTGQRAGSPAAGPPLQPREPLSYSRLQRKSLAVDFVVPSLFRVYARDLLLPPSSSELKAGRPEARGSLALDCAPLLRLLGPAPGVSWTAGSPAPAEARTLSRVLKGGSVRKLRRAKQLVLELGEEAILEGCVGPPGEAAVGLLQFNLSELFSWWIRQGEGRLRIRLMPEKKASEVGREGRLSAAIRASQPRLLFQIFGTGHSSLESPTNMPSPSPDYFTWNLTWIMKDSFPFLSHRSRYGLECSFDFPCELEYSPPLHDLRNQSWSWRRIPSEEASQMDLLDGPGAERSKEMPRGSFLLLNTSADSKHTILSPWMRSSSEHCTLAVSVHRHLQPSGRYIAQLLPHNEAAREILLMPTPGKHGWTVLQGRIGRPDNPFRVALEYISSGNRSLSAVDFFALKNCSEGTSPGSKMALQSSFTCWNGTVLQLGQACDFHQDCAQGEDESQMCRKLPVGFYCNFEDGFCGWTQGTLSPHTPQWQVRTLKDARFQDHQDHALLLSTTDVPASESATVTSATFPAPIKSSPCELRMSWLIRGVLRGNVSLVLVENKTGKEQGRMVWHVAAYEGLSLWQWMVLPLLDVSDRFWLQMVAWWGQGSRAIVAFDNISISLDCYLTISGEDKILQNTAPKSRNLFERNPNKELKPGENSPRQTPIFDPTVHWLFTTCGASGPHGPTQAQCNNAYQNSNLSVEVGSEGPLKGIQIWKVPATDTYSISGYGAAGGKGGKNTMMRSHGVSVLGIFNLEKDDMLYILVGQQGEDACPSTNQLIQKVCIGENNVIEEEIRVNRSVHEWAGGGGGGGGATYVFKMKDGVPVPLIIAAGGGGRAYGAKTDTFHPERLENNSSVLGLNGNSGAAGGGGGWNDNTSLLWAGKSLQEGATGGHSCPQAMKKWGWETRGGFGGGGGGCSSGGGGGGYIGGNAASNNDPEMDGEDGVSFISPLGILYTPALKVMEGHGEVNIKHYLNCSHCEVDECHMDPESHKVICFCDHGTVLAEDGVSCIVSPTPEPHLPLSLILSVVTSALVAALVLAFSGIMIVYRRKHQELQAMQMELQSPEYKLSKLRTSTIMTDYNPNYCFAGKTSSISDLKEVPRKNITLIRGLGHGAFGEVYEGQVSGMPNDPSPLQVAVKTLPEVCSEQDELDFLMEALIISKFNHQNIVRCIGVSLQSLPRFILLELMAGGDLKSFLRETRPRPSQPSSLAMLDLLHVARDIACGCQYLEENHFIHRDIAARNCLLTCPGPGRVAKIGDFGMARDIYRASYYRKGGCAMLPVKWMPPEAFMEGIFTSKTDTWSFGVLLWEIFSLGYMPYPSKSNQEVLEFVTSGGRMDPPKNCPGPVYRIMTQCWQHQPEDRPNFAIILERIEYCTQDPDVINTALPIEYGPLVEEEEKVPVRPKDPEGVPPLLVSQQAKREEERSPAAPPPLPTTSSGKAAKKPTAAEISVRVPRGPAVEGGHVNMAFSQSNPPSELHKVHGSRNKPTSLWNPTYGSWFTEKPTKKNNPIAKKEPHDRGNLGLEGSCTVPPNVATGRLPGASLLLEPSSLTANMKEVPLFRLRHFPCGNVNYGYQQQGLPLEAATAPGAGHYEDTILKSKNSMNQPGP
Sequence of Aurora kinase B (Q96GD4 whole entry, the tested form may be a part): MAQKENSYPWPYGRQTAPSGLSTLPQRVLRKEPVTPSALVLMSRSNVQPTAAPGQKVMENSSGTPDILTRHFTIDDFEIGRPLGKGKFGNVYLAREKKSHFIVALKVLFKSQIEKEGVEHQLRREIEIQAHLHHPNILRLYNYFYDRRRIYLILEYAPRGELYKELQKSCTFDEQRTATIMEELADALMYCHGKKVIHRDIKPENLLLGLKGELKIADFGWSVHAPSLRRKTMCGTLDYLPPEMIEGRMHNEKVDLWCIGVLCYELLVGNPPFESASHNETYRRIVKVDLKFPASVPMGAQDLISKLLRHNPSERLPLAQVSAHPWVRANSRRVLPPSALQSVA
Sequence of Epithelial discoidin domain-containing receptor 1 (Q08345 whole entry, the tested form may be a part): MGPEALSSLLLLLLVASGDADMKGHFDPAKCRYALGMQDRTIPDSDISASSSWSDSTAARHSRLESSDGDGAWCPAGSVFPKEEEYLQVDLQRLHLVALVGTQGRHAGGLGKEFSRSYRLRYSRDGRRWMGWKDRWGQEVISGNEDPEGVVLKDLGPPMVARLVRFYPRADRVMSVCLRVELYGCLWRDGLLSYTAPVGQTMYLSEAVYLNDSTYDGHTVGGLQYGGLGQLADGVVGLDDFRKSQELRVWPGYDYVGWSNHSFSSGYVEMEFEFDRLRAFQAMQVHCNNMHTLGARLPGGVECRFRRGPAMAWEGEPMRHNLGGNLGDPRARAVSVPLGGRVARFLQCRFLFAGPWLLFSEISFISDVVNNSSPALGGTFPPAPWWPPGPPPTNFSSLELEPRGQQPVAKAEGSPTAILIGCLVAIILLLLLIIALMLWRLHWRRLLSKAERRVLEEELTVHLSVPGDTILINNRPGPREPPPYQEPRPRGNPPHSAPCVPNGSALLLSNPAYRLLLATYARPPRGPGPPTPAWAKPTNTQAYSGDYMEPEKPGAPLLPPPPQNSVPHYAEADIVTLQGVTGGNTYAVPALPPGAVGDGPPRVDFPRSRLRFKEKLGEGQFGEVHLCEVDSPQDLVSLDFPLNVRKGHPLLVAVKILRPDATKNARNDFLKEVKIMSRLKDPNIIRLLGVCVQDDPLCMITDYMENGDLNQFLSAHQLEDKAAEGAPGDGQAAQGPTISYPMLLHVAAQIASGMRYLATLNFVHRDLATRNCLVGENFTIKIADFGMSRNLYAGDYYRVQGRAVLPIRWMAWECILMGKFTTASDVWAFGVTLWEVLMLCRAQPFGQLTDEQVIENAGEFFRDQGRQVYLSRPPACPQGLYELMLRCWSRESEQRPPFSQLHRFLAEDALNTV
Sequence of Receptor-type tyrosine-protein kinase FLT3 (P36888 whole entry, looked up, change not shown): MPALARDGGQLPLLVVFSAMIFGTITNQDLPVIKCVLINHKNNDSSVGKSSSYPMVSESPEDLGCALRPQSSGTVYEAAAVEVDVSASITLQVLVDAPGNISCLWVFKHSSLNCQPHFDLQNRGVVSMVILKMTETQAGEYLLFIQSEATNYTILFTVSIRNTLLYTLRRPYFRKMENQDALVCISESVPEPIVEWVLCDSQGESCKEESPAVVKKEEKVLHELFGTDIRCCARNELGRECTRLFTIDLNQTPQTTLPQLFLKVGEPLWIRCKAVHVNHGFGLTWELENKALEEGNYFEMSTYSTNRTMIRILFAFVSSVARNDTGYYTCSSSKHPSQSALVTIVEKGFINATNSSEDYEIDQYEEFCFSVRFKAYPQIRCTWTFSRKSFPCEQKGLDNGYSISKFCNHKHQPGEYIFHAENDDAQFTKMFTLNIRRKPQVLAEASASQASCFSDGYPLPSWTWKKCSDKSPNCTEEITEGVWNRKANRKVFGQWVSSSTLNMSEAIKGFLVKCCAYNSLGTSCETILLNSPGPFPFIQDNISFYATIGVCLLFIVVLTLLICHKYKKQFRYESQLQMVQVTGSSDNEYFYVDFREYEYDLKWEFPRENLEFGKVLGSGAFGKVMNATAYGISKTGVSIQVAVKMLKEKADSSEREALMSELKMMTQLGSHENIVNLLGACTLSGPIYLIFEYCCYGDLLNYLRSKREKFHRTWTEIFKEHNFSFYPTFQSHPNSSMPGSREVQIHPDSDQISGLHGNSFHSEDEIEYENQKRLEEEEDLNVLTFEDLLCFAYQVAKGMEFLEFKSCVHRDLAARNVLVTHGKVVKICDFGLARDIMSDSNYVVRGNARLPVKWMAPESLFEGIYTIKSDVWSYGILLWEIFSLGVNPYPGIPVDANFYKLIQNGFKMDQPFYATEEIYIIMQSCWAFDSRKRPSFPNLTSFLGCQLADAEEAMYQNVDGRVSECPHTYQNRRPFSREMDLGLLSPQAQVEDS

Turning to `CNc1ncc2c(-c3ccc(N4CCN(C)CC4)nc3)nn(CC3CCCC3)c2n1`, the IC50 amounted to 100 nM in test [1], 190 nM in test [2], 170 nM at Aurora kinase B and 30 nM in test [3]. For the same compound, in the test with MOLM-13, the result was Active.
On the same counts, the results for `Nc1nc(Nc2ccc3c(c2)CC[C@@H](N2CCCC2)CC3)nn1-c1cc2c(nn1)-c1ccccc1CCC2` [BEMCENTINIB] are 20 nM, 530 nM, 100 nM, 6 nM and “Active”.
As to `CNc1ncc2c(-c3ccc(N4CCNCC4)nc3)nn(CC3CCCC3)c2n1`, in test [4], the “Ratio EC50” value came to 2. Further, the 50% effective concentration (EC50) with BT-474 was 1640 nM.
As for `CNc1ncc2c(-c3ccc(N4CCNCC4)cc3)nn(Cc3cn(Cc4ccccc4)nn3)c2n1`, the “Ratio EC50” value in test [4] was less than 1.
